Results from ChEMBL document CHEMBL4680238, “Novel octapeptide-DTX prodrugs targeting MMP-7 as effective agents for the treatment of colorectal cancer with lower systemic toxicity” (Eur J Med Chem, 2020).
Residues, ends and D or L forms follow the SMILES beside them. *: point of attachment. X1 = CC(=O)O[C@@]12CO[C@@H]1C[C@H](O)[C@@]1(C)C(=O)[C@H](O)C3=C(C)[C@@H](OC(=O)[C@H](OC(=O)OCc4ccc(N*)cc4)[C@@H](NC(=O)OC(C)(C)C)c4ccccc4)C[C@@](O)([C@@H](OC(=O)c4ccccc4)[C@H]21)C3(C)C

Experiments:
[1] = Toxicity in BALB/c nude mouse xenografted with human HCT-116 cells assessed as reduction in body weight at 11.7 mg/kg, ip administered once for every 7 days for 14 days relative to control; assay type: organism-based; parameters: scale not given: the % may be the effect or the level left; conditions: in vivo, 336 h, time 14 day
In short: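 HCT116 s.c. xenografts in male BALB/c nude mice, n = 6 per group. Dosing was ip once every 7 days for 2 weeks in DMSO/castor oil/ethanol/saline; vehicle controls got solvent. Body weight recorded every other day or every three days. Weight loss taken at day 14. Mean ± SD.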

HCT-116 [2] = assay: Cytotoxicity against human HCT-116 cells assessed as reduction in cell viability after 48 hrs by MTT assay; assay type: functional, cell-based; conditions: HCT-116, 48 h
In short: (§1)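 Cells seeded at 5000/well and precultured 1 day. HCT116 grown in McCoy's 5A + 10% FBS; SW620 and HEK293 in DMEM + 10% FBS; CCD18Co in DMEM + 15% FBS. Compounds from 0.1 M DMSO stocks were tested at 10^-10 to 10^-4 mol/L in sixplicate: HCT116 and HEK293 for 48 h, SW620 and CCD18Co for 72 h, at 37 °C, 5% CO2. MTT (5 mg/mL) added for 4 h, then A570 read; IC50 estimated.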

HEK293 = assay: Cytotoxicity against HEK293 cells assessed as reduction in cell viability after 48 hrs by MTT assay; assay type: cell-based; conditions: Homo sapiens, HEK293, 48 h; in short: as §1
[3] = Half life of compound in PBS buffer at pH 7.4 at 50 ug/ml up to 72 hrs by RP-HPLC analysis; assay type: physicochemical; conditions: dose 50 µg/ml
HCT-116 [4] = assay: Antitumour activity against human HCT-116 cells xenografted in ip dosed BALB/c nude mouse assessed as tumour growth inhibition administered once for every 7 days for 14 days; assay type: functional, organism-based; conditions: time 14.0 day
In short: (§2)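 Male BALB/c nude mice received s.c. HCT116 cells (2 × 10^6 in 0.2 mL PBS). Once tumours reached 100-200 mm3, mice were randomized into groups of six. Dosing was ip, 0.1 mL/10 g, once every 7 days, in DMSO 0.5%/castor oil 5%/ethanol 5%/saline 89.5%; vehicle controls got solvent. Caliper volume V = L×W²×0.52 read every 2-3 days. Tumours excised and weighed on day 14.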

HCT-116 [5] = assay: Antitumour activity against human HCT-116 cells xenografted in BALB/c nude mouse assessed as tumour growth inhibition at 23.4 mg/kg, ip administered once for every 7 days for 14 days relative to control; assay type: functional; conditions: HCT-116, ip, 336 h, time 14 day, read-out: TGI; in short: as §2
HCT-116 [6] = assay: Antitumour activity against human HCT-116 cells xenografted in BALB/c nude mouse assessed as tumour growth inhibition at 5.85 mg/kg, ip administered once for every 7 days for 14 days relative to control; assay type: functional; conditions: HCT-116, ip, 336 h, time 14 day, read-out: TGI; in short: as §2
[7] = Toxicity in BALB/c nude mouse xenografted with human HCT-116 cells assessed as concentrated nucleus in liver at 11.73 mg/kg, ip administered once for every 7 days for 14 days by H and E staining based assay; assay type: organism-based; conditions: in vivo, 336 h, time 14 day
In short: (§3)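 At the end of the 14-day ip xenograft study (HCT116, BALB/c nude), heart and liver were collected from vehicle and molar-equivalent dose groups. Tissues fixed in 10% formalin in PBS and stained with H&E. Liver examined at 400×, heart at 100×.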

[8] = Toxicity in BALB/c nude mouse xenografted with human HCT-116 cells assessed as necrosis in liver at 11.73 mg/kg, ip administered once for every 7 days for 14 days by H and E staining based assay; assay type: organism-based; conditions: in vivo, 336 h, time 14 day; in short: as §3
[9] = Toxicity in BALB/c nude mouse xenografted with human HCT-116 cells assessed as inflammatory cell invasion in heart at 11.73 mg/kg, ip administered once for every 7 days for 14 days by H and E staining based assay; assay type: organism-based; conditions: in vivo, 336 h, time 14 day; in short: as §3
[10] = AUC (0 to t) in Sprague-Dawley rat at 5 mg/kg, iv measured up to 72 hrs by LC-MS/MS analysis; assay type: ADME, organism-based; parameters: route intravenous, dose 5 mg/kg, time <=72; conditions: in vivo
In short: (§4)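 Male SD rats (180-200 g), fasted 12 h with free water, n = 3 per group. Single tail-vein dose of 5 mg/kg in 0.5% DMSO/5% castor oil/5% ethanol/89.5% saline. Retro-orbital blood drawn 0.083-72 h with heparin. Plasma protein-precipitated with methanol containing paclitaxel internal standard, then analysed by LC-MS/MS. Parameters from non-compartmental analysis, mean ± SD. For the DTX group, parameters were calculated after converting dose to the molar equivalent of the prodrug.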

[11] = AUC (0 to infinity) in Sprague-Dawley rat at 5 mg/kg, iv measured up to 72 hrs by LC-MS/MS analysis; assay type: ADME, organism-based; parameters: route intravenous, dose 5 mg/kg, time <=72; conditions: Sprague-Dawley, in vivo; in short: as §4
[12] = MRT (0 to infinity) in Sprague-Dawley rat at 5 mg/kg, iv measured up to 72 hrs by LC-MS/MS analysis; assay type: ADME, organism-based; conditions: in vivo; in short: as §4
[13] = AUC (0 to infinity) in Sprague-Dawley rat assessed as docetaxel level at 5 mg/kg, iv measured up to 72 hrs by LC-MS/MS analysis; assay type: ADME, organism-based; parameters: route intravenous, dose 5 mg/kg, time <=72; conditions: in vivo; in short: as §4
[14] = Apparent volume of distribution in Sprague-Dawley rat assessed as docetaxel level at 5 mg/kg, iv measured up to 72 hrs by LC-MS/MS analysis; assay type: ADME, organism-based; conditions: in vivo; in short: as §4
[15] = Drug uptake in BALB/c nude mouse xenografted with human HCT-116 cells assessed as drug level in spleen at 5 mg/kg, iv measured up to 24 hrs by LC-MS/MS analysis; assay type: ADME, organism-based; conditions: in vivo
In short: (§5)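 Male BALB/c nude mice bearing s.c. HCT116 tumours (200-300 mm3), 20 per group. Single tail-vein dose of 5 mg/kg. Five mice per group killed at 0.5, 4, 8 and 24 h and heart-perfused with PBS. Tissues homogenized in saline (4 µL/mg) and precipitated with methanol containing paclitaxel internal standard. Prodrug, released DTX and free DTX measured by LC-MS/MS.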

[16] = Drug uptake in BALB/c nude mouse xenografted with human HCT-116 cells assessed as drug level in lung at 5 mg/kg, iv measured up to 24 hrs by LC-MS/MS analysis; assay type: ADME, organism-based; conditions: in vivo; in short: as §5

Work on `CC[C@H](C)[C@H](NC(=O)CNC(=O)[C@H](CCC(N)=O)NC(=O)[C@@H]1CCCN1C(=O)CNC(C)=O)C(=O)N[C@@H](C)C(=O)N[C@@H](CCSC)C(=O)N[C@@H](CCC(N)=O)C(=O)N[C@@H](CC(C)C)C(=O)Nc1ccc(COC(=O)O[C@@H](C(=O)O[C@H]2C[C@@]3(O)[C@@H](OC(=O)c4ccccc4)[C@@H]4[C@]5(OC(C)=O)CO[C@@H]5C[C@H](O)[C@@]4(C)C(=O)[C@H](O)C(=C2C)C3(C)C)[C@@H](NC(=O)OC(C)(C)C)c2ccccc2)cc1` (Ac-GPQGIAMQL-X1) yielded an Activity [1] of 8.5%, an IC50 (HCT-116 [2]) of 0.0091 µM and an IC50 (HEK293) of 137 µM. The half-life at 50 ug/ml [3] was > 72 h, the TGI (HCT-116 [4]) was “Dose-dependent effect” and the inhibition in vivo at 23.4 mg/kg (HCT-116 [5]) was 56.1%. For the same compound, the inhibition in vivo at 5.85 mg/kg (HCT-116 [6]) was 28.8%, the Activity [7] was “Non-Toxic” and the Activity [8] was “Non-Toxic”. For the same compound, the Activity [9] was “Non-Toxic”, the AUC(0-t) at 72 h [10] was 9070 ng·h/mL and the AUC(0-inf) [11] was 9240 ng·h/mL. It also gave an MRT inf [12] of 11.6 h, an AUC [13] of 299 ng·h/mL and a Vz [14] of 206.32 L/kg. For the same compound, the Drug uptake [15] was “Active” and the Drug uptake [16] was “Active”.
